Data published in publication PMC7182240 (The Pediatric Infectious Disease Journal, 2020).
Entries after “also recorded” stand apart in the source; their conditions may differ. *1 amine or outer side, *2 acyl side, *3 side chain or, on linkers, in order; H or OH if unused. Where a SMILES comes first, the peptide text is derived from it. Bridges are numbered along the chain shown (N, C = ends). [ ]: non-standard residue; d: D form. The star is where a group is joined. pTerphenylCO(4''-OnC5H11) = CCCCCOc1ccc(-c2ccc(-c3ccc(C(=O)*)cc3)cc2)cc1; Orn(4R-OH,5R-OH) = O=C([C@H](C[C@@H](O)[C@@H](O)N[*:3])N[*:1])[*:2]; hTyr(3S-OH,4S-OH) = N[C@H](C(=O)O)[C@H](O)[C@@H](O)c1ccc(O)cc1; Pro(3S-OH,4S-Me) = C[C@H]1CN[C@H](C(=O)O)[C@H]1O; Hyp = O=C(O)[C@@H]1C[C@@H](O)CN1

Assays:
Safety and tolerability = type: in vivo, human
In short: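 Safety population: all 19 patients aged 1 month to <2 years, with confirmed or high-risk invasive candidiasis, who received IV drug (3 mg/kg day 1, then 1.5 mg/kg daily, ≤1.1 mg/min, ≤35 days). Optional oral fluconazole was allowed after ≥10 days (confirmed cases) or ≥5 days (high-risk), to ≤49 days total. Treatment-emergent adverse events and all-cause mortality were recorded throughout the study and summarized descriptively.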

invasive candidiasis = settings: cited from earlier work
[1] = test system: invasive candidiasis, including candidemia (Candida species); test: Global response, relapse and microbiologic outcome in invasive candidiasis; type: in vivo, human
In short: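 Modified intent-to-treat patients (≥1 dose, microbiologically confirmed Candida infection) received IV drug: 3 mg/kg loading dose on day 1, then 1.5 mg/kg daily for ≤35 days. An optional switch to oral fluconazole (6–12 mg/kg/d, max 800 mg/d) was allowed after ≥10 days IV, to ≤49 days total. Global response was assessed at end of IV therapy, end of treatment, and week 2 and 6 follow-up. Relapse and new infection were also assessed. Analysis was descriptive.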

[2] = PS80 plasma concentration in infants; type: in vivo, human; settings: infants receiving anidulafungin formulated with PS80
[3] = safety population n = 19, all causalities, AEs up to 30 days after last dose

## CCCCCOc1ccc(-c2ccc(-c3ccc(C(=O)N[C@H]4C[C@@H](O)[C@@H](O)NC(=O)[C@@H]5[C@@H](O)[C@@H](C)CN5C(=O)[C@H]([C@@H](C)O)NC(=O)[C@H]([C@H](O)[C@@H](O)c5ccc(O)cc5)NC(=O)[C@@H]5C[C@@H](O)CN5C(=O)[C@H]([C@@H](C)O)NC4=O)cc3)cc2)cc1 [anidulafungin] ({pTerphenylCO(4''-OnC5H11)}-[Orn(4R-OH,5R-OH)]T[Hyp][hTyr(3S-OH,4S-OH)]T[Pro(3S-OH,4S-Me)]; lactam 1-C)
Safety and tolerability; 3 of 19 patients
  Patients with treatment-related TEAEs: 15.8%
Safety and tolerability; 7 of 19 patients
  Patients with severe TEAEs: 36.8%
Safety and tolerability; 17 of 19 patients, safety population
  Patients with TEAEs of any causality: 89.5%
Safety and tolerability; safety population n = 19
  Treatment-related deaths: no treatment-related deaths occurred; also recorded: No deaths were considered related to anidulafungin
Safety and tolerability; [3]
  Incidence of TEAE: Device-related infection: 1 (5.3) n (%)
  Incidence of TEAE: Lower respiratory tract infection: 1 (5.3) n (%)
  Incidence of TEAE: Upper respiratory tract infection: 1 (5.3) n (%)
Invasive candidiasis
  Global response of success at EOIVT in adults: 75.6%
[1]; 11 of 16 patients, MITT, 1 month to <2 years
  Global response success rate at EOIVT: 68.8%
[1]; 15 of 16
  Patients achieving negative blood cultures: 93.8%
[1]; Candida species
  Resistance to anidulafungin: No resistance to anidulafungin was observed
[1]; MITT population
  Median time to first negative blood culture: 3 days
[1]; week 2 and week 6 follow-up visits
  Relapse or new infection: No patients relapsed or experienced new infection

## OC(Cn1cncn1)(Cn1cncn1)c1ccc(F)cc1F [fluconazole]
Safety and tolerability; 6 patients switched to oral fluconazole 6-12 mg/kg/d
  TEAEs related to fluconazole: No patients experienced TEAEs related to fluconazole

## polysorbate 80 [PS80]
[2]
  Hepatotoxicity or PS80 accumulation: No hepatotoxicity or PS80 accumulation was detected
